Source: ChEMBL document CHEMBL1240348, “Pretreatment of epithelial cells with rifaximin alters bacterial attachment and internalization profiles” (Antimicrob Agents Chemother, 2010)
Activity calls are given as the source filed them.

Tests used:
Format in all cases: functional, cell-based
[1] = test system: Escherichia coli; assay: Inhibition of enteroaggregative Escherichia coli 042 adherence to human Hep2 cells pretreated by adherence assay; details: HEp-2
Summary of the method: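 HEp-2 monolayers, confluent unless otherwise specified, in chambered slides were exposed to antibiotic or controls for 4, 8, 16, 18 or 24 h, then washed three times with PBS. EAEC O42 (7 × 10^6 to 1 × 10^7 in DMEM, 10% FBS, 1% D-mannose) was added for 3 h at 37°C. Attachment was assessed microscopically after Wright-Giemsa staining.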

[2] = test system: Escherichia coli; assay: Inhibition of enteroaggregative Escherichia coli 042 adherence to human HCT-8 cells pretreated at 64 ug/ml for 24 hrs by adherence assay
Summary of the method: (§1)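 Confluent cells in 24-well plates, in DMEM with 10% FBS and no antibiotics, were pretreated with drug (from acetone stock) or an equal volume of acetone, then washed three times with PBS. HEp-2 received 8, 32 or 64 μg/ml; the other lines 32 or 64 μg/ml for 24 h. Cells were then infected for 3 h at 37°C (next note).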

[3] = test system: HEp-2; assay: Effect on cytokine level in human Hep2 cells assessed as absence of MIP5 pretreated at 64 ug/ml for 24 hrs
Summary of the method: (§2)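 Confluent HEp-2 cells on chambered slides were given fresh medium containing antibiotic at 64 μg/ml, acetone diluent (64 μl), or no antibiotic. Supernatants collected 24 h later were probed on a cytokine array membrane covering GM-CSF, MIPs, MMP3, RANTES, TGF-β, IFN-γ, TNFRI/II, VCAM-1, VEGF and interleukins. Each analyte was read as detected or not detected.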

[4] = test system: HEp-2; assay: Effect on cytokine level in human Hep2 cells assessed as RANTES level pretreated at 64 ug/ml for 24 hrs; summary of the method: as §2
[5] = test system: HEp-2; assay: Effect on cytokine level in human Hep2 cells assessed as IL-4 level pretreated at 64 ug/ml for 24 hrs; summary of the method: as §2
[6] = test system: HEp-2; assay: Effect on cytokine level in human Hep2 cells assessed as IFN-gamma level pretreated at 64 ug/ml for 24 hrs; summary of the method: as §2
[7] = test system: HEp-2; assay: Effect on cytokine level in human Hep2 cells assessed as TNFRI level pretreated at 64 ug/ml for 24 hrs; summary of the method: as §2
[8] = test system: Escherichia coli; assay: Inhibition of enteroaggregative Escherichia coli 042 adherence to human Hep2 cells pretreated at 64 ug/ml for 24 hrs by adherence assay; details: HEp-2; summary of the method: as §1
[9] = test system: HEp-2; assay: Effect on cytokine level in human Hep2 cells assessed as IL-15 level pretreated at 64 ug/ml for 24 hrs; summary of the method: as §2
[10] = test system: HEp-2; assay: Effect on cytokine level in human Hep2 cells assessed as GM-CSF level pretreated at 64 ug/ml for 24 hrs; summary of the method: as §2
[11] = test system: HEp-2; assay: Effect on cytokine level in human Hep2 cells assessed as MIP4 level pretreated at 64 ug/ml for 24 hrs; summary of the method: as §2
[12] = test system: HEp-2; assay: Effect on cytokine level in human Hep2 cells assessed as TNFR2 level pretreated at 64 ug/ml for 24 hrs; summary of the method: as §2
[13] = test system: HEp-2; assay: Effect on cytokine level in human Hep2 cells assessed as VEGF level pretreated at 64 ug/ml for 24 hrs; summary of the method: as §2
[14] = test system: Escherichia coli; assay: Inhibition of enteroaggregative Escherichia coli 042 adherence to human HeLa cells pretreated at 64 ug/ml for 24 hrs by adherence assay; summary of the method: as §1
[15] = test system: HEp-2; assay: Effect on cytokine level in human Hep2 cells assessed as IL-8 level pretreated at 64 ug/ml for 24 hrs; summary of the method: as §2
[16] = test system: Escherichia coli; assay: Inhibition of enteroaggregative Escherichia coli 042 adherence to human A549 cells pretreated at 64 ug/ml for 24 hrs by adherence assay; summary of the method: as §1
[17] = test system: Escherichia coli; assay: Inhibition of enteroaggregative Escherichia coli 042 adherence to human Hep2 cells using cell supernatants from pretreated at 64 ug/ml for 24 hrs by adherence assay; details: HEp-2
Summary of the method: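 Confluent HEp-2 cells were grown 24 h in medium with 64 μg/ml antibiotic, acetone, or nothing. The conditioned medium was dialyzed against PBS (6–8 kDa cutoff, four changes of at least 6 h each, 4°C). EAEC (7 × 10^6/ml) was mixed 1:1 with dialyzed medium and added to untreated HEp-2 slides or cell-free chambers for 3 h, then stained and examined microscopically.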

[18] = test system: HEp-2; assay: Effect on cytokine level in human Hep2 cells assessed as MIP5 level pretreated at 64 ug/ml for 24 hrs; summary of the method: as §2
[19] = test system: HEp-2; assay: Effect on cytokine level in human Hep2 cells assessed as IL-6 level pretreated at 64 ug/ml for 24 hrs; summary of the method: as §2
[20] = test system: HEp-2; assay: Effect on cytokine level in human Hep2 cells assessed as IL-12 (p40) level pretreated at 64 ug/ml for 24 hrs; summary of the method: as §2
[21] = test system: HEp-2; assay: Effect on cytokine level in human Hep2 cells assessed as VCAM-1 level pretreated at 64 ug/ml for 24 hrs; summary of the method: as §2
[22] = test system: Escherichia coli; assay: Inhibition of enteroaggregative Escherichia coli 042 adherence to human Hep2 cells pretreated at 32 ug/ml for 24 hrs by adherence assay; details: HEp-2; summary of the method: as §1
[23] = test system: HEp-2; assay: Effect on cytokine level in human Hep2 cells assessed as TGF-beta level pretreated at 64 ug/ml for 24 hrs; summary of the method: as §2
[24] = test system: HEp-2; assay: Effect on cytokine level in human Hep2 cells assessed as MMP3 level pretreated at 64 ug/ml for 24 hrs; summary of the method: as §2

CO[C@H]1/C=C/O[C@@]2(C)Oc3c(C)c(O)c4c(O)c(c(/C=N/N5CCN(C)CC5)c(O)c4c3C2=O)NC(=O)/C(C)=C\C=C\[C@H](C)[C@H](O)[C@@H](C)[C@@H](O)[C@@H](C)[C@H](OC(C)=O)[C@@H]1C
inhibition [1]: Active

CO[C@H]1/C=C/O[C@@]2(C)Oc3c(C)c(O)c4c(O)c(c5c(nc6cc(C)ccn65)c4c3C2=O)NC(=O)/C(C)=C\C=C\[C@H](C)[C@H](O)[C@@H](C)[C@@H](O)[C@@H](C)[C@H](OC(C)=O)[C@@H]1C
inhibition [2]: inactive
Activity [3]: Active
Activity [4]: Active
Activity [5]: Active
Activity [6]: Active
Activity [7]: Active
inhibition [8]: Active
Activity [9]: Active
Activity [10]: Active
Activity [11]: Active
Activity [12]: Active
Activity [13]: Active
inhibition [14]: Active
Activity [15]: Active
inhibition [16]: Active
inhibition [17]: inactive
Activity [18]: Active
Activity [19]: Active
Activity [20]: Active
Activity [21]: Active
inhibition [22]: Active
Activity [23]: Active
Activity [24]: Active
